CXCR6 inh: CXCR6 receptor inhibitors, primary screen, cell-based, beta-arrestin, luminescence, CHO-K1 PathHunter, 1536-well; inhibition, % at 20 µM; 0.36% of 360,000 active; in the data active means inhibition above about 34%, passing the limit was not always enough;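 further: antagonist mode with CXCL16 agonist at 10 nM final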
Target sequence (O00574 whole entry, looked up): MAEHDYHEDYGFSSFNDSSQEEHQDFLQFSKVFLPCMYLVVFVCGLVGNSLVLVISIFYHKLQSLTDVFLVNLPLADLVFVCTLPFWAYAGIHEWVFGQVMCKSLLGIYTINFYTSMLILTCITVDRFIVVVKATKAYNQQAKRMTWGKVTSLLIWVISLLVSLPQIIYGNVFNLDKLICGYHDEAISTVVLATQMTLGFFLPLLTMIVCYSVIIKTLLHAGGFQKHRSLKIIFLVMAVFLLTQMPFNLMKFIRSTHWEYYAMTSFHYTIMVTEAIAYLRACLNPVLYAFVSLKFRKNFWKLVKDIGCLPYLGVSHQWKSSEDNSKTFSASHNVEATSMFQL
EBI2 block: EBI2 receptor antagonists, beta-arrestin recruitment, primary screen, cell-based, luminescence, 7a,25-OHC stimulation, uHTS; G-protein coupled receptor 183 (Homo sapiens), P32249; 7a,25-OHC stimulated; inhibition, % at 5 µM; 0.81% of 360,000 active; AID 651636, 2012; in the data active means inhibition above about 38%;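 further: enzyme fragment complementation signal reports receptor beta-arrestin coupling in cells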
CCR6 antag: CCR6 receptor antagonists, primary screen, cell-based, CHO-K1, luminescence, beta-arrestin, uHTS; C-C chemokine receptor type 6 (Homo sapiens), P51684; CHO-K1 CCR6 PathHunter beta-arrestin, CCL20-stimulated; inhibition, % at 20 µM; 0.49% of 340,000 active; AID 493098, 2011;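 active means compounds whose inhibition of the agonist-driven luminescence signal at 20 µM reaches about 50%, limit read from the data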;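 further: cells stimulated with CCL20 at 14 nM final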
APJ antag: antagonists of human apelin receptor APJ, primary screen, CHO-K1 cells, beta-arrestin complementation, luminescence | AID 2521, 2010 | 0.32% of 330,000 active | inhibition, % at 20 µM | P35414;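 active means inhibition above about 40% at 20 µM, limit read from the data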;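 further: cells challenged with 10 nM apelin-13 agonist together with compound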
APJ ag: agonists of human apelin receptor APJ, primary screen, CHO-K1 cells, PathHunter beta-arrestin, luminescence. P35414. 0% DMSO wells, 100% apelin. activation, % at 20 µM. 0.11% of 330,000 active;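 active means activation more than six SD over the plate average, tested at 20 µM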
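Test system: CHO-K1 APJ beta-arrestin complementation cell line. Amount: cell density 1000 per well. Controls: DMSO negative, 10 nM Apelin-13 positive. Signal: luminescent beta-gal fragment complementation, chemiluminescent substrate. Read-out basis: agonist-driven arrestin binding to APJ. Timing: compound stimulation 90 min at 25 °C, detection 60 min.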
EBI2 antag conf: EBI2 antagonist hit retest, beta-arrestin, confirmation, cell-based, single concentration, luminescence, 7a,25-OHC stimulation. shares compounds with EBI2 block. 7a,25-OHC antagonism. inhibition, % at 5 µM. 29% of 2,400 active. AID 651997, 2013;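 active means inhibition of at least 50%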
EBI2 ag: EBI2 agonist activity of antagonist hits, confirmation, counter-screen for EBI2 antagonist project, cell-based, single concentration, agonist mode, luminescence; shares compounds with EBI2 block; EBI2-expressing cells, 60 min; 0% vehicle, 100% 7α,25-dihydroxycholesterol control; activation, % at 5 µM; AID 652000, 2013; 2,400 tested, under 10 active;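 active means activation of at least 50%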
bGal cs: E. coli beta-galactosidase enzyme inhibition, confirmation, counter-screen for EBI2 antagonist project, biochemical, luminescence, single concentration; shares compounds with EBI2 block; inhibition, % at 5 µM; 1% of 2,400 active; purified beta-galactosidase, luminescent Galacton Star, 15 min;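 active means replicate-average signal at least 3 plate SD below neutral wells, shown as high inhibition, flagging enzyme-inhibiting false positives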;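 further: higher means stronger loss of beta-gal luminescence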
Each line names hits and unclear results; the compound was inactive in the other large screens (follow-up assays come after a bar, where shown). Shown are actives, neighbours in structure and some others; about 1.5% of the full set was active somewhere.

Cc1nn(Cc2c(F)c(F)c(F)c(F)c2F)c(C)c1NC(=O)c1nn(C)c(C)c1Br	none
CCOc1ccc(OCC)c(NC(=O)CN(c2ccc(C)cc2)S(=O)(=O)c2c(C)noc2C)c1	EBI2 block 72.5 | EBI2 antag conf inactive | EBI2 ag inactive | bGal cs inactive
OC(c1cc(Cl)cc(Cl)c1)c1ncc(-c2cccc(F)c2)[nH]1 (stereo not drawn)	none (no result: CCR6 antag, APJ antag, APJ ag)
CN1/C(=C\C(=O)c2cccnc2)C(C)(C)c2ccccc21	none
COc1ccc(/C=C2\SC(c3ccc(C)cc3)=NC2=O)cc1OC	none
CN1C(=O)OC(C)(CCc2ccccc2)C1(C)O (stereo not drawn)	none
Cc1ccc(S(=O)(=O)N2CCN(C(=O)CSc3ccc(Cl)cc3)CC2)cc1	EBI2 block 92.2 | EBI2 antag conf 68.3 | EBI2 ag inactive | bGal cs inactive
CN(CCOc1ccc(Cl)cc1)C(=O)C1CCN(C(=O)c2ccc(Cl)cc2)CC1	EBI2 block 73.6 | EBI2 antag conf inactive | EBI2 ag inactive | bGal cs inactive
N#C/C(=N\Nc1ccccc1)C(N)=S	none
COc1ccc(CCC(=O)N2CCN(S(=O)(=O)c3cccc(Cl)c3)CC2)cc1	EBI2 block 71.9 | EBI2 antag conf inactive | EBI2 ag inactive | bGal cs inactive
COc1ccc(NCC(O)COc2ccc(C(C)(C)C)cc2)cc1 (stereo not drawn)	EBI2 block 70 | EBI2 antag conf 52 | EBI2 ag inactive | bGal cs inactive
CC(C)N1CCSC1=S	none (no result: APJ antag, APJ ag)
Cc1[nH]c2ccc(-c3nnc(SCC(=O)c4ccc(F)cc4)o3)cc2c1C	none
CC(=O)N1CCOc2ccc(S(=O)(=O)N3CCC(C(=O)NCc4ccc(F)cc4)CC3)cc21	EBI2 block 69 | EBI2 antag conf 56 | EBI2 ag inactive | bGal cs inactive
CC(=O)Nc1ccc(NCCc2cccs2)cc1	none (no result: CCR6 antag, APJ antag, APJ ag)
COc1ccccc1N1CCN(C(=O)/C=C/c2cccs2)CC1	EBI2 block 48 | EBI2 antag conf inactive | EBI2 ag inactive | bGal cs inactive
Cc1ccc(N2CC(C(=O)Nc3cccnc3)CC2=O)cc1C (stereo not drawn)	none
CC1CCN(C(=O)c2ccc3ccccc3c2)CC1	EBI2 block 46.3 | EBI2 antag conf inactive | EBI2 ag inactive | bGal cs inactive
O=C(NC1CCCC1)C1C(c2ccc(C(F)(F)F)cc2)=Nc2ccccc2N1C(=O)c1cc2ccccc2[nH]1 (stereo not drawn)	none (no result: CXCR6 inh, CCR6 antag, APJ antag, APJ ag)
O=C1CC2(CCN(C(=O)COc3ccc(Cl)cc3)CC2)Oc2ccccc21	EBI2 block 87 | EBI2 antag conf 64 | EBI2 ag inactive | bGal cs inactive
CCOc1ccc(NC(=O)c2cc3ccccc3cc2OC)cc1	EBI2 block 54 | EBI2 antag conf inactive | EBI2 ag inactive | bGal cs inactive
Cc1c(C(=O)NCc2ccco2)oc2ccccc12	none
COC(=O)c1cc(=O)n(Cc2ccc(OC)cc2)c(=NCc2ccc(OC)cc2)s1	none
O=C1CCCC(=NCc2ccco2)C1	none
COc1ccccc1C(=O)N1CCN(C(=O)c2oc3ccc(C)cc3c2C)CC1	EBI2 block 64.5 | EBI2 antag conf inactive | EBI2 ag inactive | bGal cs inactive
COc1ccc(-c2c(C#N)c(N)nc3sc(C(=O)c4ccccc4)c(N)c23)cc1	EBI2 block 49 (no result: APJ antag, APJ ag) | EBI2 antag conf inactive | EBI2 ag inactive | bGal cs inactive

Screening data as filed in PubChem.
